Measured values taken from ChEMBL document CHEMBL1154078, “Synthesis of novel purine nucleosides towards a selective inhibition of human butyrylcholinesterase” (Bioorg Med Chem, 2009).
The source made the active and inactive calls. No cut-off for these calls is given here.

Tests used:
[1] = biological target: T1, Cholinesterase (Homo sapiens, UniProt P06276); experiment: Inhibition of BChE in human serum assessed as hydrolysis of butyrylthiocholine by Ellman's method; assay type: cell-free
Summary of the method: (§1)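 Human serum BChE (0.44 U/mL solution) in 0.1 M phosphate buffer pH 8.0 with S-butyrylthiocholine iodide and DTNB. Absorbance at 410 nm followed kinetically for 4 min at 30 °C, at least four replicates. IC50 obtained by non-linear regression of the dose–response, given as mean ± SEM.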

[2] = biological target: T1, Cholinesterase; experiment: Inhibition of BChE in human serum assessed as hydrolysis of butyrylthiocholine at 100 ug/mL by Ellman's method; assay type: cell-free
Summary of the method: as §1, with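 “replicates. Inhibition % = 100 − 100·V/V_max, where V_max comes from blanks without inhibitor; one-sided t-test.” for “replicates.”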

[3] = biological target: T1, Cholinesterase; experiment: Inhibition of BChE in human serum assessed as hydrolysis of butyrylthiocholine at 10 ug/mL by Ellman's method
Summary of the method: as §1, with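 “replicates. Inhibition % = 100 − 100·V/V_max, where V_max comes from blanks without inhibitor; one-sided t-test.” for “replicates.”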

[4] = biological target: T1, Cholinesterase; experiment: Inhibition of BChE in human serum assessed as hydrolysis of butyrylthiocholine at 1 ug/mL by Ellman's method; assay type: cell-free
Summary of the method: as §1, with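 “replicates. Inhibition % = 100 − 100·V/V_max, where V_max comes from blanks without inhibitor; one-sided t-test.” for “replicates.”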

[5] = biological target: T2, Acetylcholinesterase (Bos taurus) (UniProt P23795); experiment: Inhibition of AChE in bovine erythrocytes assessed as hydrolysis of acetylthiocholine by Ellman's method
T2 sequence (whole entry): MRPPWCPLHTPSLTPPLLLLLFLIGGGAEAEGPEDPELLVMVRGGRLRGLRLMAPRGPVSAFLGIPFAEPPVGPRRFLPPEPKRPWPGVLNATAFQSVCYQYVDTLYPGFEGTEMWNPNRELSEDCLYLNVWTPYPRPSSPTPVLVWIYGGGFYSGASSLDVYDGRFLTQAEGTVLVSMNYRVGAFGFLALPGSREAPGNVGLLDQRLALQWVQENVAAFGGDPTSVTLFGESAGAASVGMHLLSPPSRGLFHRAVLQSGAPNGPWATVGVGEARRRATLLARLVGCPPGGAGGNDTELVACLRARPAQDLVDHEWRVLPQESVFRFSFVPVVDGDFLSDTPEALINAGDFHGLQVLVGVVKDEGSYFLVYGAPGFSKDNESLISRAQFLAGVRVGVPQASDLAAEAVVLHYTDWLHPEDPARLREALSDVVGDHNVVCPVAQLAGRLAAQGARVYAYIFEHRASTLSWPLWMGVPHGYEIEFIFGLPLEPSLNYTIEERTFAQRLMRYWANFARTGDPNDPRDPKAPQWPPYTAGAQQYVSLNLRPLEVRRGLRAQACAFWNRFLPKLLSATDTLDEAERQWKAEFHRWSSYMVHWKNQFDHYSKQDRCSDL
Summary of the method: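 Bovine erythrocyte AChE (1.32 U/mL solution) in 0.1 M phosphate buffer pH 8.0 with acetylthiocholine iodide and DTNB. Yellow product read kinetically at 410 nm for 4 min at 30 °C. Rates compared with no-inhibitor V_max; inhibition % = 100 − 100·V/V_max. At least four replicates. One-sided t-test against 0% inhibition.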

[6] = biological target: T1, Cholinesterase; experiment: Inhibition of BChE in human serum assessed as hydrolysis of butyrylthiocholine at 0.1 ug/mL by Ellman's method
Summary of the method: as §1, with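 “replicates. Inhibition % = 100 − 100·V/V_max, where V_max comes from blanks without inhibitor; one-sided t-test.” for “replicates.”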

[7] = Cytotoxicity against human A549 cells assessed as cell viability at 2000 ug/mL after 24 hrs by MTT assay relative to control; assay type: cell-based; settings: read-out: Activity
Summary of the method: (§2)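 A549 cells seeded, left 24 h to attach, then exposed to compound for 24 h. Hydrogen peroxide served as positive control and pure solvent as negative control. At 48 h of culture, MTT added to a final concentration of 0.5 mg/mL and incubated 3 h. Medium removed, cells washed twice, formazan dissolved in DMSO with shaking for 20 min at room temperature.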

[8] = Cytotoxicity against human A549 cells assessed as cell viability at 200 ug/mL after 24 hrs by MTT assay relative to control; assay type: cell-based; settings: read-out: Activity; summary of the method: as §2
[9] = Cytotoxicity against human A549 cells assessed as cell viability at 20 ug/mL after 24 hrs by MTT assay relative to control; assay type: cell-based; settings: read-out: Activity; summary of the method: as §2
[10] = Cytotoxicity against human A549 cells assessed as cell viability at 2 ug/mL after 24 hrs by MTT assay relative to control; assay type: cell-based; settings: read-out: Activity; summary of the method: as §2
[11] = Cytotoxicity against human A549 cells assessed as cell viability at 0.2 ug/mL after 24 hrs by MTT assay relative to control; assay type: cell-based; settings: read-out: Activity; summary of the method: as §2
[12] = Cytotoxicity against human A549 cells assessed as cell viability at 100 ug/mL after 24 hrs by MTT assay relative to control; assay type: cell-based; settings: read-out: Activity
Summary of the method: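 A549 cells seeded, allowed to attach 24 h, then exposed to compound for 24 h; hydrogen peroxide positive control, solvent negative control. MTT added at 48 h of culture (final 0.5 mg/mL), 3 h incubation, cells washed twice, formazan dissolved in DMSO with 20 min shaking at room temperature; viable, metabolically active cells quantified.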

T1 sequence (P06276 whole entry): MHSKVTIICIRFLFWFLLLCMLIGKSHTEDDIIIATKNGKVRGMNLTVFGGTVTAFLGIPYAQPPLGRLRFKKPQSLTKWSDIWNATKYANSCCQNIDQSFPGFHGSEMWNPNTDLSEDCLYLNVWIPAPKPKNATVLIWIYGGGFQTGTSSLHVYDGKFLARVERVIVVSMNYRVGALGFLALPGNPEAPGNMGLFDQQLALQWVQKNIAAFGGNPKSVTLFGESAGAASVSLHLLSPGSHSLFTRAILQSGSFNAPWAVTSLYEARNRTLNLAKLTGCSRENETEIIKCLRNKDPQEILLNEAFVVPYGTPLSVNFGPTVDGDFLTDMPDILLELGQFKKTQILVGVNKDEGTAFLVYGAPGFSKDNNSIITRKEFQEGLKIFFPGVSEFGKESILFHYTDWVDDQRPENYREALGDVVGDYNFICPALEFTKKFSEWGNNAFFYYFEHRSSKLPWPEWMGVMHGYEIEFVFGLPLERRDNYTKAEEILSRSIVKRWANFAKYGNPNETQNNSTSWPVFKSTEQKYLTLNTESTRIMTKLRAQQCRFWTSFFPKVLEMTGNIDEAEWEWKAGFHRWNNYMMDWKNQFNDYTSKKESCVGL

Structure (SMILES): C=C[C@H](O)[C@@H]1O[C@H](OC)[C@@H]2OC[C@H](OCc3ccccc3)[C@]2(OCc2ccccc2)[C@@H]1OCc1ccccc1
- IC50 [1]: 31 µM
- inhibition [2]: 76%
- inhibition [3]: 54%
- inhibition [4]: 4%
- inhibition [5]: inactive

Structure (SMILES): C=C[C@@H](O)[C@@H]1O[C@H](OC)[C@@H]2OC[C@H](OCc3ccccc3)[C@]2(OCc2ccccc2)[C@@H]1OCc1ccccc1
- IC50 [1]: 50 µM
- inhibition [2]: 73%
- inhibition [3]: 23%
- inhibition [5]: inactive

Structure (SMILES): CO[C@H]1O[C@@H]([C@H](N=[N+]=[N-])C(=O)OCc2ccccc2)[C@@H](OCc2ccccc2)[C@@]2(OCc3ccccc3)[C@@H](OCc3ccccc3)CO[C@@H]12
- IC50 [1]: 4.2 µM
- inhibition [2]: 91%
- inhibition [3]: 64%
- inhibition [4]: 36%
- inhibition [6]: 15%
- inhibition [5]: inactive
- viability at 24 h, 2000 ug/mL [7]: 25%
- viability at 24 h, 200 ug/mL [8]: 47.9%
- viability at 24 h, 20 ug/mL [9]: 73.9%
- viability at 24 h, 2 ug/mL [10]: 71.2%
- viability at 24 h, 0.2 ug/mL [11]: 90.2%

Structure (SMILES): CO[C@H]1O[C@H](CO)[C@@H](O)[C@@]2(O)[C@@H](O)CO[C@@H]12
- inhibition [2]: < 5%
- inhibition [5]: inactive

Structure (SMILES): CCN(C)C(=O)Oc1cccc([C@H](C)N(C)C)c1 [RIVASTIGMINE]
- inhibition [2]: 100%
- inhibition [3]: 100%
- inhibition [4]: 100%
- inhibition [6]: 76%
- inhibition [5]: inactive
- viability at 24 h, 100 ug/mL [12]: 89%

Structure (SMILES): CO[C@H]1O[C@H](COC(=O)c2ccccc2)[C@@H](OC(=O)c2ccccc2)[C@@]2(OC(=O)c3ccccc3)[C@@H](OC(=O)c3ccccc3)CO[C@@H]12
- inhibition [2]: 7%
- inhibition [5]: inactive

Structure (SMILES): CO[C@H]1O[C@@H]([C@H](O)C(=O)OCc2ccccc2)[C@@H](OCc2ccccc2)[C@@]2(OCc3ccccc3)[C@@H](OCc3ccccc3)CO[C@@H]12
- IC50 [1]: 133 µM
- inhibition [2]: 55%
- inhibition [3]: 8%
- inhibition [5]: inactive

Structure (SMILES): CO[C@H]1O[C@@H]([C@@H](N=[N+]=[N-])C(=O)OCc2ccccc2)[C@@H](OCc2ccccc2)[C@@]2(OCc3ccccc3)[C@@H](OCc3ccccc3)CO[C@@H]12
- IC50 [1]: 13.4 µM
- inhibition [2]: 98%
- inhibition [3]: 73%
- inhibition [4]: 14%
- inhibition [5]: inactive
- viability at 24 h, 2000 ug/mL [7]: 16%
- viability at 24 h, 200 ug/mL [8]: 64.2%
- viability at 24 h, 20 ug/mL [9]: 63.6%
- viability at 24 h, 2 ug/mL [10]: 76.2%
- viability at 24 h, 0.2 ug/mL [11]: 90.5%
